The results in this text go back to ChEMBL document CHEMBL4765454, “Betulinic acid derived amides are highly cytotoxic, apoptotic and selective” (Eur J Med Chem, 2020).

Active and inactive are the calls of the source. The rule behind the calls is not given here. Where only a bound is given, the exact number is not on record here.

Data set [1] in a line: Selectivity ratio of EC50 for mouse NIH3T3 cells to EC50 for human A375 cells. The data set is classed as toxicity. The settings on record: NIH3T3 cells versus A375 cells, read-out: Ratio EC50.
A short description of data set [2]: Selectivity ratio of EC50 for mouse NIH3T3 cells to EC50 for human A2780 cells. Type of data set: toxicity. The settings on record: NIH3T3 cells versus A2780 cells, read-out: Ratio EC50.
The test system of the next data set is A2780. Description: Cytotoxicity against human A2780 cells assessed as reduction in cell viability incubated for 72 hrs by SRB assay. To be noted: Homo sapiens, A2780, 72 h; read-out: EC50. The data set is classed as functional, cell-based.
Data set [3] is described as follows: Selectivity ratio of EC50 for mouse NIH3T3 cells to EC50 for human HT-29 cells. The data set is classed as toxicity. The settings on record: NIH3T3 cells versus HT-29 cells, read-out: Ratio EC50.
Data set [4] relates to A-375. The data set can be described thus: Cytotoxicity against human A-375 cells assessed as reduction in cell viability incubated for 72 hrs by SRB assay. Type of data set: functional, cell-based. The settings on record: Homo sapiens, A-375, 72 h; read-out: EC50.
The subject of the next data set is MCF7. The data set can be described thus: Cytotoxicity against human MCF7 cells assessed as reduction in cell viability incubated for 72 hrs by SRB assay. Type of data set: functional, cell-based. The settings on record: Homo sapiens, MCF7, 72 h; read-out: EC50.
In another data set the test system is HT-29. The data set can be described thus: Cytotoxicity against human HT-29 cells assessed as reduction in cell viability incubated for 72 hrs by SRB assay. The data set is classed as functional, cell-based. To be noted: Homo sapiens, HT-29, 72 h; read-out: EC50.
Data set [5] in a line: Selectivity ratio of EC50 for mouse NIH3T3 cells to EC50 for human FaDu cells.
Data set [6] is described as follows: Selectivity ratio of EC50 for mouse NIH3T3 cells to EC50 for human MCF7 cells. The data set is classed as toxicity. To be noted: NIH3T3 cells versus MCF7 cells, read-out: Ratio EC50.
The subject of a further data set is NIH3T3. Description: Cytotoxicity against mouse NIH3T3 cells assessed as reduction in cell viability incubated for 72 hrs by SRB assay. The data set is classed as cell-based. To be noted: Mus musculus, NIH3T3, 72 h; read-out: EC50.
The test system of a further data set is FaDu. The data set can be described thus: Cytotoxicity against human FaDu cells assessed as reduction in cell viability incubated for 72 hrs by SRB assay. Type of data set: functional, cell-based. The settings on record: Homo sapiens, FaDu, 72 h; read-out: EC50.
Data set [7] has as its system A-375. Description: Cell cycle arrest in human A375 cells assessed as accumulation at S phase measured after 48 hrs by propidium iodide staining based flow cytometry (reference value: 31.3%). Type of data set: functional.
In data set [8] the test system is A-375. The data set can be described thus: Induction of apoptosis in human A375 cells assessed as blebbing at 6.2 uM measured after 48 hrs by microscopic analysis. Type of data set: functional, cell-based. Put shortly: (§1)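 A375 cells treated at 3.0, 4.8 or 6.2 µM and inspected by light microscopy after 24 h or 48 h. Cell number and morphology were scored for apoptotic features: shrinkage, strangulation and blebbing.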

The subject of data set [9] is A-375. Description: Induction of apoptosis in human A375 cells at 6.2 uM measured after 24 hrs by microscopic analysis. The data set is classed as functional, cell-based. Put shortly:
as §1

Data set [10] concerns A-375. The data set can be described thus: Cell cycle arrest in human A375 cells assessed as accumulation at subG1 phase measured after 24 hrs by propidium iodide staining based flow cytometry (reference value: 0.46%). Type of data set: functional.
The subject of data set [11] is A-375. Description: Induction of apoptosis in human A375 cells assessed as viable cells at 6.2 uM measured after 24 hrs by Annexin V-FITC/propidium iodide staining based flow cytometry (reference value: 90.123%). Type of data set: functional. The settings on record: read-out: Activity.
Data set [12] has as its system A-375. The data set can be described thus: Induction of apoptosis in human A375 cells assessed as necrotic cells at 6.2 uM measured after 24 hrs by Annexin V-FITC/propidium iodide staining based flow cytometry (reference value: 0.331%). Type of data set: functional.
Data set [13] has as its system A-375. Description: Induction of apoptosis in human A375 cells assessed as late apoptotic cells at 6.2 uM measured after 48 hrs by Annexin V-FITC/propidium iodide staining based flow cytometry (reference value: 5.108%). The data set is classed as functional.
In data set [14] the test system is A-375. Description: Induction of apoptosis in human A375 cells assessed as viable cells at 6.2 uM measured after 48 hrs by Annexin V-FITC/propidium iodide staining based flow cytometry (reference value: 92.723%). Type of data set: functional. To be noted: read-out: Activity.
The subject of data set [15] is A-375. The data set can be described thus: Induction of apoptosis in human A375 cells assessed as strangulation at 6.2 uM measured after 48 hrs by microscopic analysis. Type of data set: functional, cell-based. Put shortly:
as §1

The subject of data set [16] is A-375. Description: Cell cycle arrest in human A375 cells assessed as accumulation at G1 phase measured after 48 hrs by propidium iodide staining based flow cytometry (reference value: 57.3%). The data set is classed as functional.
Data set [17] deals with A-375. The data set can be described thus: Cell cycle arrest in human A375 cells assessed as accumulation at G2/M phase measured after 24 hrs by propidium iodide staining based flow cytometry (reference value: 7.48%). Type of data set: functional.
Data set [18] relates to A-375. The data set can be described thus: Induction of apoptosis in human A375 cells assessed as cell shrinkage at 6.2 uM measured after 48 hrs by microscopic analysis. Type of data set: functional, cell-based. A digest of the protocol: as §1
Data set [19] concerns A-375. The data set can be described thus: Cell cycle arrest in human A375 cells assessed as accumulation at G1 phase measured after 24 hrs by propidium iodide staining based flow cytometry (reference value: 44.59%). Type of data set: functional.
The test system of data set [20] is A-375. The data set can be described thus: Cell cycle arrest in human A375 cells assessed as accumulation at S phase measured after 24 hrs by propidium iodide staining based flow cytometry (reference value: 47.46%). The data set is classed as functional.
In data set [21] the test system is A-375. Description: Induction of apoptosis in human A375 cells assessed as early apoptotic cells at 6.2 uM measured after 24 hrs by Annexin V-FITC/propidium iodide staining based flow cytometry (reference value: 2.194%). Type of data set: functional.
Data set [22] has as its system A-375. The data set can be described thus: Induction of apoptosis in human A375 cells assessed as early apoptotic cells at 6.2 uM measured after 48 hrs by Annexin V-FITC/propidium iodide staining based flow cytometry (reference value: 1.622%). The data set is classed as functional.
In data set [23] the test system is A-375. The data set can be described thus: Cell cycle arrest in human A375 cells assessed as accumulation at subG1 phase measured after 48 hrs by propidium iodide staining based flow cytometry (reference value: 0.57%). The data set is classed as functional.
In data set [24] the test system is A-375. The data set can be described thus: Cell cycle arrest in human A375 cells assessed as accumulation at G2/M phase measured after 48 hrs by propidium iodide staining based flow cytometry (reference value: 10.83%). Type of data set: functional.
The test system of data set [25] is A-375. The data set can be described thus: Induction of apoptosis in human A375 cells assessed as late apoptotic cells at 6.2 uM measured after 24 hrs by Annexin V-FITC/propidium iodide staining based flow cytometry (reference value: 7.352%). The data set is classed as functional.
Data set [26] relates to A-375. The data set can be described thus: Induction of apoptosis in human A375 cells assessed as necrotic cells at 6.2 uM measured after 48 hrs by Annexin V-FITC/propidium iodide staining based flow cytometry (reference value: 0.547%). Type of data set: functional.

In the case of `C=C(C)[C@@H]1CC[C@]2(C(=O)O)CC[C@]3(C)[C@H](CC[C@@H]4[C@@]5(C)C[C@H](OC(C)=O)[C@H](OC(C)=O)C(C)(C)[C@@H]5CC[C@]43C)[C@@H]12`, the selectivity ratio turned out to be 0.9 in data set [1], 1.6 in data set [2], 0.8 in [3] and 1.3 in [6]. Further, the EC50 with A2780 was 8.68 µM; in the data set with A-375 [4], 15.8 µM; in the data set on MCF7, 11.2 µM; in the data set with HT-29, 17.4 µM; in the data set with NIH3T3 it was 14.1 µM; with FaDu, 13.5 µM. Moreover, the “Ratio EC50” value in [5] is 1.
In the case of `C=C(C)[C@@H]1CC[C@]2(C(=O)NCc3ccccc3)CC[C@]3(C)[C@H](CC[C@@H]4[C@@]5(C)C[C@H](OC(C)=O)[C@H](OC(C)=O)C(C)(C)[C@@H]5CC[C@]43C)[C@@H]12`, the Activity with A-375 [7] worked out at 21.92%; in the data set on A-375 [10], 5.98%; in the data set on A-375 [12], 0.667%; in the data set with A-375 [13] it was 20.078%; with A-375 [16] it was 52.38%; with A-375 [17], 0%. The Activity was 63.76% in the data set on A-375 [19]; 30.27% in the data set on A-375 [20]; 9.546% in the data set on A-375 [21]; 44.187% with A-375 [22]; 25.69% in the data set with A-375 [23]; 0% in the data set with A-375 [24]. The values for the Activity with A-375 [25] and with A-375 [26] were 7.93% and 1.449%, respectively. Also, the values for the selectivity ratio in data set [2], in data set [3] and in [6] were 15.8, 3.4 and 6.2, respectively. In addition, the outcome in the data set on A-375 [8], with A-375 [9], in the data set with A-375 [15] and in the data set on A-375 [18] was Active. Moreover, the EC50 in the data set on A2780 was 4.42 µM; in the data set on A-375 [4], 3.14 µM; in the data set with MCF7, 11.3 µM; in the data set on HT-29, 20.7 µM; in the data set on NIH3T3, above 70 µM; in the data set with FaDu it was 5.4 µM. Besides, the viability at 6.2 µM with A-375 [11] worked out at 81.9%; with A-375 [14] it was 34.3%. Further, in [5], the “Ratio EC50” value was found to be 13.
`CC(=O)O[C@H]1C[C@]2(C)[C@H]3CC[C@@H]4[C@H]5[C@H](C(C)=O)CC[C@]5(C(=O)O)CC[C@@]4(C)[C@]3(C)CC[C@H]2C(C)(C)[C@H]1OC(C)=O`: the selectivity ratio in [1] came to 0.4; in [2], 0.3; in data set [3], 0.3; in [6], 0.3. The EC50 with A2780 was above 30 µM; in the data set on A-375 [4] it was 22.5 µM; in the data set on MCF7, above 30 µM; with HT-29 it was above 30 µM; with NIH3T3, 9.57 µM; in the data set with FaDu it was above 30 µM. The “Ratio EC50” value in data set [5] came out at 0.3.
